Source: ChEMBL document CHEMBL1124115, “Synthesis and biological activity of CCK26-33-related analogues modified in position 31” (J Med Chem, 1988)
Square brackets hold non-standard residues; d marks the D form. Peptide text beside a SMILES is read from it. * marks the point of attachment. sY = N[C@@H](Cc1ccc(OS(=O)(=O)O)cc1)C(=O)O; Nle = CCCC[C@H](N)C(=O)O; Boc = CC(C)(C)OC(=O)*

Key:
Cavia porcellus [1] = species: Cavia porcellus; experiment: Agonist activity by measuring the effect on amylase secretion from guinea pig acini.; format: functional
Cavia porcellus [2] = species: Cavia porcellus; experiment: Potency in displacing [3H]Boc(Nle28,Nle31)-CCk27-33 from guinea pig pancreatic acini.; format: functional
Outline: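 Radioligand binding on guinea pig pancreatic acini with [3H]Boc(Nle28,Nle31)-CCK27-33 at 0.5 nM (KD = 1 nM). Values are mean ± SEM of three separate experiments, each run in triplicate.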

Mus musculus = species: Mus musculus; experiment: Potency in displacing [3H]propionyl-CCK-8 from mouse brain membranes.; format: functional
Outline: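 Displacement of [3H]propionyl-CCK8 at 0.4 nM (KD = 0.2 nM) from brain tissue. Data are mean ± SEM of three independent experiments, each in triplicate.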

Cavia porcellus [3] = species: Cavia porcellus; experiment: Agonist activity by measuring the ability to stimulate the contraction of the isolated guinea pig ileum.; format: functional
Cholecystokinin receptor = biological target: T1, Cholecystokinin receptor (Mus musculus, UniProt O08786+P56481); experiment: Potency in displacing [3H]propionyl-Cholecystokinin from mouse brain membranes.
T1 sequence (O08786 whole entry): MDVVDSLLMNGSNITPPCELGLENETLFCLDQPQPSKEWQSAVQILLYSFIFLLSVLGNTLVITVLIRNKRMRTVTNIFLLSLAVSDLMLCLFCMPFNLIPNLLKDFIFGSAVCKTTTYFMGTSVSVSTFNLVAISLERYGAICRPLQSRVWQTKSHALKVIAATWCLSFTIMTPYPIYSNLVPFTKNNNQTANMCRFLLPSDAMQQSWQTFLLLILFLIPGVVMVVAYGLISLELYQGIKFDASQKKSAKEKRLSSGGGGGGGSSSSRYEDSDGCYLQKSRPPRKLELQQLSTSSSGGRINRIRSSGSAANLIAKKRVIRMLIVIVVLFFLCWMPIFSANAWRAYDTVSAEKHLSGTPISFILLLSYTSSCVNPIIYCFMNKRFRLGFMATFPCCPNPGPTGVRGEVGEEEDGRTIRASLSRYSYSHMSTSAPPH
T1 sequence (P56481 whole entry): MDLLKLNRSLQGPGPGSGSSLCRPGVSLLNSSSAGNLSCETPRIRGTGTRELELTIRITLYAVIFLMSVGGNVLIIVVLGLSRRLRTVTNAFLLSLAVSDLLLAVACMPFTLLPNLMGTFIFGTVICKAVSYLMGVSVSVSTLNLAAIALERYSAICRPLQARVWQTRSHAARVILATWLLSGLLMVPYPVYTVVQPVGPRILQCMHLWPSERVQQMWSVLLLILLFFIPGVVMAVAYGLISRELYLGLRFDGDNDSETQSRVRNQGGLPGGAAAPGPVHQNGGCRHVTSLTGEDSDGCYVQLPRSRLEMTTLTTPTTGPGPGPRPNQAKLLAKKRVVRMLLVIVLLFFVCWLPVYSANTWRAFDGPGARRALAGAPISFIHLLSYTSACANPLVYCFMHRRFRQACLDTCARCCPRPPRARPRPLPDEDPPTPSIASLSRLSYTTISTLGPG
Outline: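 Competition binding on brain membranes against [³H]propionyl-CCK₈ used at 0.4 nM (K_D = 0.2 nM). Values are mean ± SEM of three separate experiments, each run in triplicate.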

Compound | EC50 (Cavia porcellus [1]) [µM] | Ki (Cavia porcellus [2]) [µM] | Ki (Mus musculus) [µM] | EC50 (Cavia porcellus [3]) [µM] | Ki (Cholecystokinin receptor) [µM]
CCCC[C@H](NC(=O)[C@H](Cc1ccc(OS(=O)(=O)O)cc1)NC(=O)OC(C)(C)C)C(=O)NCC(=O)N[C@@H](Cc1c[nH]c2ccccc12)C(=O)N[C@H](CCCN)C(=O)N[C@@H](CC(=O)O)C(=O)N[C@@H](Cc1ccccc1)C(N)=O | 0.022 | 0.39 | 0.11 | 0.19 | –
CCCC[C@H](NC(=O)[C@H](Cc1ccc(OS(=O)(=O)O)cc1)NC(=O)OC(C)(C)C)C(=O)NCC(=O)N[C@@H](Cc1c[nH]c2ccccc12)C(=O)N[C@@H](C)C(=O)N[C@@H](CC(=O)O)C(=O)N[C@@H](Cc1ccccc1)C(N)=O (Boc-[sY][Nle]GWADF-NH2) | 0.025 | 1.1 | 0.014 | 0.11 | –
CCCC[C@H](NC(=O)[C@H](Cc1ccc(OS(=O)(=O)O)cc1)NC(=O)OC(C)(C)C)C(=O)NCC(=O)N[C@@H](Cc1c[nH]c2ccccc12)C(=O)N[C@@H](CCC(=O)O)C(=O)N[C@@H](CC(=O)O)C(=O)N[C@@H](Cc1ccccc1)C(N)=O (Boc-[sY][Nle]GWEDF-NH2) | > 10 | > 10 | > 10 | > 1 | –
CSCC[C@H](NC(=O)[C@H](Cc1ccc(OS(=O)(=O)O)cc1)NC(=O)[C@@H](N)CC(=O)O)C(=O)NCC(=O)N[C@@H](Cc1c[nH]c2ccccc12)C(=O)N[C@@H](CCSC)C(=O)N[C@@H](CC(=O)O)C(=O)N[C@@H](Cc1ccccc1)C(N)=O [SINCALIDE] | 0.00013 | 0.0025 | – | 0.0007 | 0.0003

Further lines, with some results ahead:

EC50 (Cavia porcellus [1]) [µM] | Ki (Cavia porcellus [2]) [µM] | Ki (Mus musculus) [µM] | EC50 (Cavia porcellus [3]) [µM] | Compound | Ki (Cholecystokinin receptor) [µM]
0.0034 | 0.22 | 0.0037 | 0.011 | CCCC[C@H](NC(=O)[C@H](Cc1ccc(OS(=O)(=O)O)cc1)NC(=O)OC(C)(C)C)C(=O)NCC(=O)N[C@@H](Cc1c[nH]c2ccccc12)C(=O)N[C@@H](Cc1ccccc1)C(=O)N[C@@H](CC(=O)O)C(=O)N[C@@H](Cc1ccccc1)C(N)=O (Boc-[sY][Nle]GWFDF-NH2) | –
0.00016 | 0.0029 | 0.00013 | 0.0004 | CCCC[C@H](NC(=O)[C@H](Cc1ccc(OS(=O)(=O)O)cc1)NC(=O)OC(C)(C)C)C(=O)NCC(=O)N[C@@H](Cc1c[nH]c2ccccc12)C(=O)N[C@@H](CCCC)C(=O)N[C@@H](CC(=O)O)C(=O)N[C@@H](Cc1ccccc1)C(N)=O (Boc-[sY][Nle]GW[Nle]DF-NH2) | –
